Screens (PubChem BioAssay)
Apaf1 inhib: blocks human Apaf-1 apoptosome activity; hit rate 0.71% among 330,000; reconstituted apoptosome caspase-3 activity, DEVD-Rh110 fluorescence; O14727; inhibition, % at 20 µM; active = inhibition of at least 40% at 20 µM;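 also: plate controls were DMSO wells for no effect and DEVD-CHO caspase inhibitor wells for full effect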
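Material: cell-free apoptosome with Apaf-1, procaspase-3 and caspase-9; Buffer or medium: Hepes pH 7.5 with detergent and BSA; Reagent: cytochrome c trigger plus (Z-DEVD)2-Rh110 caspase-3 substrate; Times: compound with Apaf-1, dATP, procaspase-3 30 min, then 50 min reaction, room temperature; Technique: Rh110 fluorescence intensity.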
EBNA-1 inhibitor: blocks EBNA-1 binding to DNA; EBNA-1 DNA binding, fluorescence polarization; inhibition, % at 14.8 µM; hit rate 0.34% among 300,000; in the data active = inhibition above about 28%
UBC13 polyUb: human UBC13 polyubiquitination inhibition; P61088; UBC13 polyubiquitin chain formation, TR-FRET; inhibition, % at 20 µM; hit rate 0.47% among 330,000; AID 485273; in the data active = inhibition above about 45%, passing the limit was not always enough
M18AAP inhibitor: blocks P. falciparum M18 aspartyl aminopeptidase. recombinant PfM18AAP, H-Glu-NHMec fluorogenic cleavage. inhibition, % at 7.35 µM. hit rate 1.2% among 290,000;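 active = inhibition above the campaign mean inhibition over all tested compounds plus 3 SD, cut at about 28% in these data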;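 also: 0% = plate median of test compound wells and 100% = 2 mM ZnCl2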
PfGluPho inh: PfG6PD (Plasmodium falciparum) enzyme inhibition | PfGluPho enzyme, NADPH resazurin-diaphorase fluorescence | hit rate 0.78% among 350,000 | AID 504690 | inhibition, % at 20 µM;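 active = inhibition reaching at least a set limit at 20 µM in the primary screen, cut at about 59% in these data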;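 also: 0% = DMSO wells with substrate and 100% = DMSO wells lacking glucose-6-phosphate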
ZTA DNA inh: ZTA (EBV) inhibition in EBNA-1 counter-screen | P03206 | ZTA-DNA binding, fluorescence polarization | inhibition, % at 11 µM | hit rate 0.15% among 320,000; in the data active = inhibition above about 33%
Apaf-1 inh conf2: confirmation of Apaf-1 inhibitors; shares compounds with Apaf1 inhib; reconstituted apoptosome, caspase-3 DEVD-Rh110 fluorescence; inhibition, % at 20 µM; hit rate 25% among 1,800; AID 504614;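 active = mean inhibition of at least 40% at 20 µM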;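 also: plate controls were DMSO wells for no effect and DEVD-CHO caspase inhibitor control wells for full effect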
Rh110 interf inh: interferes with Rh110 fluorescence, flagging false Apaf-1 inhibitors; shares compounds with Apaf1 inhib; Rh110 fluorescence interference, quenched caspase reaction; activation (fluorescence interference), % at 20 µM; 1,800 tested, under 10 active;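 active = signal rise of 40% or more at 20 µM, treated as a fluorescence artifact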
Fluor interf inh: counter-screen for Apaf-1 inhibitors: fluorescence interference, dose response; IC50, µM; shares compounds with Apaf1 inhib; fluorescence interference counterscreen, Apaf-1 assay format; 460 tested, under 10 active; AID 588538; call rule not given here
* hit, by the source's call. Only some compounds are listed: those with a hit (about 2.9% of all), similar ones and a draw of the others.

Screening CCOC(=O)c1cnc2ccc(C)cc2c1Nc1ccc(N2CCOCC2)cc1 returned Apaf1 inhib 41.1*, EBNA-1 inhibitor -8.9, UBC13 polyUb -13.0, M18AAP inhibitor -26.5, PfGluPho inh 43.8, ZTA DNA inh -0.2, Apaf-1 inh conf2 36.8 and Rh110 interf inh 8.8.
Screening O=C(COc1ccc2c3c(c(=O)oc2c1)CCC3)N1CCN(c2ccc(F)cc2)CC1 returned Apaf1 inhib 42.4*, EBNA-1 inhibitor 4.9, UBC13 polyUb -1.3, M18AAP inhibitor -2.1, PfGluPho inh 13.0, ZTA DNA inh 10.5, Apaf-1 inh conf2 11.4 and Rh110 interf inh 3.3.
`O=C1CC(c2ccccc2)Cc2nc(NC3CC3)ncc21` (stereo unspecified) gave Apaf1 inhib -2.4, EBNA-1 inhibitor -12.4, UBC13 polyUb -22.5, M18AAP inhibitor -2.0, PfGluPho inh -4.5 and ZTA DNA inh -0.9.
For OC(CNCc1ccco1)Cn1c2ccc(Br)cc2c2cc(Br)ccc21 (stereo unspecified) the results were Apaf1 inhib 31.1, EBNA-1 inhibitor -2.2, UBC13 polyUb 29.4, M18AAP inhibitor -3.4, PfGluPho inh -6.2 and ZTA DNA inh -15.8.
Screening C[C@@H](CSc1ccc(Br)cc1)CN1CC[C@H](NC(=O)OCc2ccccc2)CCC1=O returned Apaf1 inhib 40.2*, UBC13 polyUb 11.0, PfGluPho inh 25.5, Apaf-1 inh conf2 16.3 and Rh110 interf inh 0.3.
Screening Oc1ccc(/C=N/Nc2cc(N3CCCC3)nc(N3CCCC3)n2)cc1 returned Apaf1 inhib 97.4*, EBNA-1 inhibitor -0.3, UBC13 polyUb -10.8, M18AAP inhibitor 3.3, PfGluPho inh 3.6, ZTA DNA inh 5.0, Apaf-1 inh conf2 99.7*, Rh110 interf inh 11.6 and Fluor interf inh >100.
`O=C1C(=Cc2ccco2)C(=O)c2ccccc21` gave Apaf1 inhib 44.4*, EBNA-1 inhibitor 4.4, UBC13 polyUb -40.7, M18AAP inhibitor 4.4, PfGluPho inh 11.7, ZTA DNA inh -5.6, Apaf-1 inh conf2 10.4 and Rh110 interf inh 2.1.
COc1cc(C2C(C#N)=C(C)NC3=C2C(=O)c2ccccc23)cc(OC)c1OC (stereo unspecified) was read as Apaf1 inhib 54.3*, EBNA-1 inhibitor 4.2, UBC13 polyUb -2.2, M18AAP inhibitor 5.0, PfGluPho inh -15.0, ZTA DNA inh 3.8, Apaf-1 inh conf2 28.0 and Rh110 interf inh 10.8.
COc1ccc2sc(-c3ccccc3OC)c(C#CC(C)(C)O)c2c1 was read as Apaf1 inhib 5.4, UBC13 polyUb 12.3, PfGluPho inh 12.4 and ZTA DNA inh 7.8.
For C/C(=C\C(=S)Nc1ccccc1)Nc1cccc2ccccc12 the results were Apaf1 inhib 96.6*, EBNA-1 inhibitor -5.6, UBC13 polyUb -34.4, M18AAP inhibitor 7.0, PfGluPho inh 5.3, ZTA DNA inh -11.3, Apaf-1 inh conf2 21.5 and Rh110 interf inh 9.3.
CN(C)CCCNC(=O)C[C@H]1C[C@H](C(=O)N2CCCCC2)[C@@]2(CCc3ccccc3)c3[nH]c4ccc(Cl)cc4c3CCN2C1=O was read as Apaf1 inhib 73.8*, PfGluPho inh -3.6, Apaf-1 inh conf2 29.5 and Rh110 interf inh 20.9.
Screening CCc1ccccc1OCC(=O)Nc1ccc(N2CCCC2)cc1C returned Apaf1 inhib 42.7*, UBC13 polyUb -0.3, PfGluPho inh 34.9, Apaf-1 inh conf2 25.6 and Rh110 interf inh 3.9.
`COc1ccc(/C=C2\SC(=O)N(CC(=O)Nc3ccc(O)cc3)C2=O)cc1OC` gave Apaf1 inhib -3.6, UBC13 polyUb -13.8, M18AAP inhibitor 0.3 and PfGluPho inh -3.4.
COc1ccccc1Nc1cc2cc(Br)ccc2c(=O)[nH]1 was read as Apaf1 inhib 96.8*, EBNA-1 inhibitor -1.2, UBC13 polyUb -136.6, PfGluPho inh 4.0, ZTA DNA inh 11.9, Apaf-1 inh conf2 98.1*, Rh110 interf inh 15.9 and Fluor interf inh >100.
Screening COc1cccc(-c2c(C(=O)N/N=C/c3ccncc3)nnn2-c2nonc2N)c1 returned Apaf1 inhib -0.5, EBNA-1 inhibitor 4.2, UBC13 polyUb 1.3, M18AAP inhibitor 7.0, PfGluPho inh 8.0 and ZTA DNA inh 6.9.
For O=C(NCCCn1ccnc1)c1noc2c1CCc1ccccc1-2 the results were Apaf1 inhib 47.2*, EBNA-1 inhibitor 0.1, UBC13 polyUb -2.2, M18AAP inhibitor 5.1, PfGluPho inh 33.9, ZTA DNA inh -8.4, Apaf-1 inh conf2 39.6 and Rh110 interf inh 1.6.
Screening CCC(CO)Oc1cc(NCc2ccccc2C)c2ncn(C(C)C)c2c1 (stereo unspecified) returned Apaf1 inhib 34.4, UBC13 polyUb -10.9 and PfGluPho inh 17.7.
Screening Cc1ccc(C)c2[nH]c(=O)c(C(c3nnnn3Cc3ccco3)N3CCc4ccccc4C3)cc12 (stereo unspecified) returned Apaf1 inhib 70.6*, EBNA-1 inhibitor 0.1, UBC13 polyUb -21.3, M18AAP inhibitor -4.1, PfGluPho inh 21.6, ZTA DNA inh -0.9, Apaf-1 inh conf2 21.6 and Rh110 interf inh -2.7.
`CN(C)CCNC(=O)c1ccc(COc2ccc(Cl)cc2Cl)cc1` gave Apaf1 inhib 45.7*, EBNA-1 inhibitor -7.4, UBC13 polyUb 23.0, M18AAP inhibitor 5.0, PfGluPho inh 3.4, ZTA DNA inh -28.8, Apaf-1 inh conf2 5.3 and Rh110 interf inh 2.9.
CCN(CC)CCn1c(SCC(=O)Nc2ccc3c(c2)CCC3)nc2ccccc2c1=O was read as Apaf1 inhib 50.9*, UBC13 polyUb 39.5, PfGluPho inh -2.6, ZTA DNA inh -17.5, Apaf-1 inh conf2 7.3 and Rh110 interf inh 8.1.
CN(C)C(=O)c1ccc(NC(=O)c2sccc2-c2ccccc2)cc1 was read as Apaf1 inhib 44.9*, EBNA-1 inhibitor 10.5, UBC13 polyUb 4.4, M18AAP inhibitor -9.7, PfGluPho inh 1.4, ZTA DNA inh 9.1, Apaf-1 inh conf2 31.5 and Rh110 interf inh 0.7.
CCC/C(=C1/c2ccccc2C(=O)N1c1ccccc1)c1cnc(OC)nc1 was read as Apaf1 inhib 41.0*, UBC13 polyUb -3.2, PfGluPho inh 3.0, Apaf-1 inh conf2 24.0 and Rh110 interf inh 2.2.
CN(Cc1ccccc1)c1oc(-c2ccco2)nc1C#N was read as Apaf1 inhib 40.9*, EBNA-1 inhibitor -4.5, UBC13 polyUb 6.4, M18AAP inhibitor -0.4, PfGluPho inh -5.5, ZTA DNA inh 8.1, Apaf-1 inh conf2 14.7 and Rh110 interf inh -3.2.
